Our source for the Activity values is ChEMBL document CHEMBL1151860, “Asymmetric synthesis and biological evaluation of Danshensu derivatives as anti-myocardial ischemia drug candidates” (Bioorg Med Chem, 2009).

Experiment [1] is filed under the species Rattus norvegicus. The experiment in a line: Cytoprotective effect against hypoxia-induced Sprague-Dawley rat NRVM assessed as decrease in LDH leakage pretreated for 12 hrs before hypoxia induction at 1 umol/L relative to control. The experiment is classed as functional. In outline:
(§1)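 Neonatal rat ventricular myocytes were obtained by trypsin digestion, preplated for 2 h, then seeded at 1 × 10⁶ cells/ml in DMEM with 10% FBS, penicillin/streptomycin and 5-bromo-deoxyuridine at 37 °C, 5% CO₂. After 48 h they were given compound for 12 h, then 5 h hypoxia. Viability was read by MTT and damage by LDH leakage; means SE.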

The species entered for experiment [2] is Rattus norvegicus. Put plainly: Antioxidant activity against hypoxia-induced lipid peroxidation in Sprague-Dawley rat NRVM assessed as decrease in malondialdehyde content at 1 umol/l relative to hypoxia control. The experiment is classed as functional.
The species entered for experiment [3] is Rattus norvegicus. Put plainly: Cytoprotective effect against hypoxia-induced Sprague-Dawley rat NRVM assessed as decrease in cellular damage pretreated for 12 hrs before hypoxia induction at 1 umol/L. The experiment is classed as functional.
The species named for experiment [4] is Rattus norvegicus. Put plainly: Cytoprotective effect against hypoxia-induced Sprague-Dawley rat NRVM assessed as increase in cell viability pretreated for 12 hrs before hypoxia induction at 1 umol/L measured after 5 hrs by MTT assay relative to control. The format is functional. The method, boiled down:
as §1

The subject of experiment [5] is Rattus norvegicus. Put plainly: Cardioprotective effect in Sprague-Dawley rat myocardial infarction model assessed as decrease in serum malondialdehyde level at 15 to 60 mg/kg, ip treated 7 days before myocardial infarction surgery and after 2 days once daily. The experiment is classed as functional, organism-based. In outline: (§2)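 Male Sprague-Dawley rats (230–250 g) were anaesthetised with chloral hydrate (60 mg/kg ip), intubated and ventilated, and the left coronary artery ligated; sham rats were not ligated. Drug at 15, 30 or 60 mg/kg ip was given once daily from 7 days before to 2 days after surgery. Serum LDH, CK, SOD and MDA were measured by diagnostic kit; means SE, n = 6, P < 0.05.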

Experiment [6] in a line: Antiapoptotic activity against hypoxia-induced Sprague-Dawley rat NRVM assessed as increase in bcl2 protein level at 1 umol/l by Western blot analysis. The experiment is classed as functional. In outline: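 Myocytes were pretreated 12 h, then made hypoxic for 5 h and lysed at the end of hypoxia. Lysates were spun at 10,000 r/min for 10 min and protein quantified by BCA. Samples were transferred to PVDF and blocked 2 h at RT in TBS with 5% skim milk. For bcl-2, blots were probed 1 h at RT with rabbit anti-rat polyclonal antibody in TBS-T.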
(In general: In western blotting, separated proteins are transferred to a membrane and probed.)

A short description of experiment [7]: Antiapoptotic activity against hypoxia-induced morphological changes in Sprague-Dawley rat NRVM assessed as decrease in nuclear condensation at 1 umol/l by Heochst dye relative to hypoxia induced control. The format is functional. In outline: (§3)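 Cultured neonatal rat ventricular myocytes (trypsin-dissociated, 2 h preplating, DMEM/10% FBS with 5-bromo-deoxyuridine, 37 °C, 5% CO₂) were pretreated 12 h with compound after 48 h culture, then made hypoxic for 5 h. Nuclei were Hoechst-stained to score shrinkage and condensation.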

In experiment [8] the test system is Rattus norvegicus. The experiment in a line: Cardioprotective effect in Sprague-Dawley rat myocardial infarction model assessed as decrease in serum LDH level at 15 to 60 mg/kg, ip treated 7 days before myocardial infarction surgery and after 2 days once daily. The format is functional, organism-based. In outline:
as §2

Experiment [9] in a line: Antiapoptotic activity against hypoxia-induced Sprague-Dawley rat NRVM assessed as increase in bcl2 mRNA level at 1 umol/l by RT-PCR. The experiment is classed as functional.
A short description of experiment [10]: Antiapoptotic activity against hypoxia-induced Sprague-Dawley rat NRVM assessed as decrease in bax protein level at 1 umol/l by Western blot analysis. The format is functional.
In experiment [11] the test system is Rattus norvegicus. The experiment in a line: Cardioprotective effect in Sprague-Dawley rat myocardial infarction model assessed as decrease in serum creatine kinase level at 15 to 60 mg/kg, ip treated 7 days before myocardial infarction surgery and after 2 days once daily. The experiment is classed as functional, organism-based. The method, boiled down:
as §2

Experiment [12] in a line: Antiapoptotic activity against hypoxia-induced Sprague-Dawley rat NRVM assessed as decrease in bax mRNA level at 1 umol/l by RT-PCR. The experiment is classed as functional.
For experiment [13], the system named is Rattus norvegicus. The experiment in a line: Cardioprotective effect in Sprague-Dawley rat myocardial infarction model assessed as decrease in infarct size at 60 mg/kg, ip treated 7 days before myocardial infarction surgery and after 2 days once daily by TTC staining. The experiment is classed as functional, organism-based. Details: dose 60 mg/kg. The settings on record: Myocardium. The method, boiled down: (§4)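 Male Sprague-Dawley rats (230–250 g), anaesthetised with 7% chloral hydrate (60 mg/kg ip), intubated and ventilated; left coronary artery ligated (sham: no ligation). Five randomised groups: MI, sham, MI plus drug at 15, 30 or 60 mg/kg ip once daily. Hearts excised 2 days post-ligation, ventricles cut into five transverse slices, 1% TTC at 37 °C for 15 min; unstained area taken as infarct. Means SE.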

The subject of experiment [14] is Rattus norvegicus. Put plainly: Cardioprotective effect in Sprague-Dawley rat myocardial infarction model assessed as increase in serum SOD level at 15 to 60 mg/kg, ip treated 7 days before myocardial infarction surgery and after 2 days once daily. The experiment is classed as functional, organism-based. In outline:
as §2

Experiment [15] has as its system Rattus norvegicus. Put plainly: Cardioprotective effect in Sprague-Dawley rat myocardial infarction model assessed as decrease in infarct size at 15 mg/kg, ip treated 7 days before myocardial infarction surgery and after 2 days once daily by TTC staining. Details: dose 15 mg/kg. The experiment is classed as functional, organism-based. The settings on record: Myocardium. In outline: as §4

The nature of experiment [16]: Antiapoptotic activity against hypoxia-induced morphological changes in Sprague-Dawley rat NRVM assessed as decrease in nuclei shrunk at 1 umol/l by Heochst dye relative to hypoxia induced control. The format is functional. In outline:
as §3

The test system of experiment [17] is Rattus norvegicus. Put plainly: Cardioprotective effect in Sprague-Dawley rat myocardial infarction model assessed as decrease in infarct size at 30 mg/kg, ip treated 7 days before myocardial infarction surgery and after 2 days once daily by TTC staining. The format is functional, organism-based. Details: dose 30 mg/kg. The settings on record: Myocardium. The method, boiled down:
as §4

A short description of experiment [18]: Antiapoptotic activity against hypoxia-induced Sprague-Dawley rat NRVM assessed as decrease in caspase 3 mRNA level at 1 umol/l by RT-PCR. The format is functional.

Active and inactive are the calls of the source. No cut-off for these calls is given here.

For the compound `COC(=O)[C@@H](Cc1ccc2c(c1)OCO2)OC(C)=O`, the result in the experiment listed under Rattus norvegicus [1], in the experiment listed under Rattus norvegicus [2], in the experiment filed under Rattus norvegicus [3] and in the experiment listed under Rattus norvegicus [4] was Active.
Regarding `COC(=O)C(Cc1ccc(OC(C)=O)c(OC(C)=O)c1)OC(C)=O` (racemic), the result in the experiment listed under Rattus norvegicus [1] and in the experiment filed under Rattus norvegicus [4] was Active.
`CC(=O)O/C(=C\c1ccc(O)c(O)c1)C(=O)O`: the outcome (in the experiment filed under Rattus norvegicus [1]; in the experiment filed under Rattus norvegicus [2]; in the experiment on Rattus norvegicus [5]; in experiment [6]; in experiment [7]; in the experiment with Rattus norvegicus [8]) was Active. Moreover, the result (in [9]; in experiment [10]; with Rattus norvegicus [11]; in [12]; in the experiment on Rattus norvegicus [13]; with Rattus norvegicus [14]) was Active. Further, the outcome (in the experiment listed under Rattus norvegicus [4]; in [16]; in experiment [18]) was Active. For the same compound, the result in the experiment with Rattus norvegicus [15] and in the experiment with Rattus norvegicus [17] was inactive.
In the case of `COC(=O)C(Cc1ccc2c(c1)OCO2)OC(C)=O` (racemic), the result in the experiment listed under Rattus norvegicus [1] and in the experiment filed under Rattus norvegicus [4] was Active.
`COC(=O)[C@@H](Cc1ccc(OC(C)=O)c(OC(C)=O)c1)OC(C)=O`: the outcome (in the experiment listed under Rattus norvegicus [1]; in the experiment filed under Rattus norvegicus [2]; in experiment [6]; in [7]; in experiment [9]; in experiment [10]) was Active. Moreover, the outcome (in [12]; in the experiment listed under Rattus norvegicus [3]; in the experiment filed under Rattus norvegicus [4]; in experiment [16]; in experiment [18]) was Active.
